KCNQ1 block: human KCNQ1 channel inhibition. B-score at 10 µM. P51787. 310,000 tested, 1.3% active. CHO-K1 KCNQ1, FluxOR thallium flux fluorescence; active compounds read high;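 active = compounds whose thallium flux B-score, printed positive for inhibition, exceeds three library SD while starting fluorescence stays within three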;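 also: channel opened by potassium depolarization with thallium stimulus after 20 min compound exposure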
KCNK3 inh: human KCNK3 channel inhibition, primary screen | 340,000 tested, 0.84% active | O14649 | B-score at 10 µM | CHO-KCNK3 thallium flux, FluxOR fluorescence; active compounds read low;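 active = B-score under library mean minus 4 SD, starting fluorescence ratio at most library mean plus 5 SD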;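 also: more negative B-score means stronger inhibition of thallium flux through KCNK3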
Target sequence (O14649 whole entry, looked up): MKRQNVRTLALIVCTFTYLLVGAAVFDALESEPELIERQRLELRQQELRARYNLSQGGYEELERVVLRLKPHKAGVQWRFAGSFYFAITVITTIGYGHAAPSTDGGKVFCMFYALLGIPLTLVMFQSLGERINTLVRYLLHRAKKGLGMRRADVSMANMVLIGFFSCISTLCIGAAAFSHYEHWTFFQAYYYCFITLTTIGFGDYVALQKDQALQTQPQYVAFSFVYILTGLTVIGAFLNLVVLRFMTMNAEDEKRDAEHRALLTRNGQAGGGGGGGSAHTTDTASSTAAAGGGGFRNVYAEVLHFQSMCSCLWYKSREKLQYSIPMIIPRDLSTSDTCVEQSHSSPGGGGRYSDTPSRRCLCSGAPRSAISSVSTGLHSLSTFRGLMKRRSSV
Kir21 inh: blocks the mouse Kir2.1 inward-rectifier potassium channel; 310,000 tested, 0.85% active; P35561; B-score at 10 µM; HEK293-Kir2.1, FluxOR thallium flux fluorescence; active compounds read low;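 active = fluorescence ratio B-score at or below minus 3 SD of library scores, with starting-brightness B-score within 2 SD, cut at about -4.2 in these data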;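 also: channel flux triggered by added potassium and thallium sulfate stimulus; B-score of peak minus minimum fluorescence over baseline after thallium stimulus; more negative B-score means stronger Kir2.1 block with less thallium influx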
hERG protect: shields human hERG channel from block by proarrhythmic agents; Q12809; AID 1511; activation (rescue from dofetilide block), less the hit threshold, % at 10 µM; CHO-hERG, FluxOR thallium flux, dofetilide IC70 present; 310,000 tested, 0.51% active;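 active = activation above the mean of controls blocked by dofetilide plus 5 SD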;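 also: thallium influx through hERG after potassium depolarization seen as dye fluorescence rise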
KCNK9 block: human KCNK9 channel inhibition | HEK293 KCNK9, FluxOR thallium flux fluorescence; active compounds read low | B-score at 10 µM | 310,000 tested, 1.2% active | AID 488922;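 active = ratio B-score over 3 SD below the library mean, with starting fluorescence within 5 SD of its mean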;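 also: negative B-score means less thallium flux so channel inhibition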
KCNQ1 act: potentiates or activates the human KCNQ1 potassium channel | P51787 | CHO-K1 KCNQ1, thallium flux FluxOR fluorescence; active compounds read high | B-score at 10 µM | 310,000 tested, 0.35% active | AID 2648;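 active = fluorescence ratio B-score, a plate-corrected score, at least three library SD, with initial intensity B-score within 5 SD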
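Assay system: stable KCNQ1 CHO-K1 line; medium: assay buffer, equal DMSO in all wells; timing: 90 min dye loading and 20 min compound exposure, both at room temperature; technique: kinetic FluxOR thallium fluorescence, 10-s 1-Hz baseline, 110-s post-stimulus read; read-out basis: B score of baseline-normalized fluorescence ratio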
The depositor's hits bear a star; i = inactive; / = no result shown; ! = not confirmed by another sample. An excerpt weighted towards active compounds, which were near 3.7% of everything screened.

SMILES	KCNQ1 block	KCNK3 inh	Kir21 inh	hERG protect	KCNK9 block	KCNQ1 act
COc1cccc(CN2CCN(c3ccc(F)cc3)C2=O)c1	i	i	1.32	-0.7	i	i
CC(C)(C)[C@H]1CCC(=O)N([C@H](CSc2ccc(Br)cc2)Cc2ccccc2)CC1	/	i	/	/	/	/
Cc1ccc(-c2nc(NCc3ccco3)c3ccccc3n2)cc1	i	i	0.27	-18.0	-6.58*	i
COc1ccc(Br)cc1S(=O)(=O)N1CCOCC1	i	i	0.05	-2.2	i	i
O=C(CN1C(=O)COc2ccc(Cl)cc21)Nc1ccccn1	i	i	-0.14	-3.9	i	i
N#CC1C=Cc2ccccc2N1C(=O)c1ccccc1 (centres undefined)	i	i	-0.95	-3.6	-7.26*	i
CCN(CC)CCN(CC(=O)N(C1CCCCC1)C1CCCCC1)C(=O)c1ccco1	i	i	-4.38*	-10.2	i	i
CN(CC(=O)Nc1ccc(F)c(F)c1F)C(=O)CCCSc1nc2ccccc2[nH]1	i	i	0.06	-13.5	i	i
Cc1ccc(-c2cc(-c3ccc(Cl)cc3)c(C#N)c(N)n2)o1	i	i	-4.45*	-13.3	i	i
Cc1nn(-c2ccccc2)c(Cl)c1C1C(C#N)=C(N)OC2=C1C(=O)CCC2 (centres undefined)	i	i	1.29	5.4*	i	i
Cc1ccc(OCCSc2nc(NC(C)C)nc(NC(C)C)n2)cc1	6*	i	0.18	-15.9	i	i
Cc1cc(Br)ccc1NC(=O)CNC(=O)Cn1ncc(Cl)c(Cl)c1=O	i	i	1.42	4.7*	i	i
OCCCc1nc2n(n1)C(c1ccccc1Cl)C=C(c1cccs1)N2 (centres undefined)	i	-10.2*	-2.49	-16.7	i	i
FC(F)(F)c1cccc(CN2CCC(c3cc(-c4cccs4)n[nH]3)CC2)c1	i	i	-0.57	-17.7	i	i
C/C(=N\NS(=O)(=O)c1ccc(C(C)(C)C)cc1)c1ccccc1	6*	i	1.15	-5.7	i	i
Cc1ccc(C(C[N+](=O)[O-])n2nc(C)cc2C)cc1 (centres undefined)	i	i	-8.03*	-7.5	i	i
CC(C)(C)Cc1nc2ccccc2n1CCc1ccccc1	i	i	-6.06*	-9.0	i	i
COc1ccccc1C1=NN(C(=O)c2ccccc2)C(c2ccc(Br)cc2)C1 (centres undefined)	i	i	2.69	-5.1	i	i
CCN(CC)c1ccc(/C=N\NC(=O)c2cccc3cc[nH]c23)cc1	i	i	-0.87	-8.1	i	i
Cc1cccc(C(=O)NCC(=O)NNC(=O)c2ccccc2O)c1	i	i	0.6	-13.3	i	i
CCc1cc(-c2n[nH]c(=S)n2C(C)c2ccccc2)cs1 (centres undefined)	i	i	-7.77*	-7.1	i	i
COc1ccc(N=Nc2nc(-c3ccccc3)c(-c3ccccc3)[nH]2)cc1	6*	i	-0.02	-5.7	i	i
COC(=O)c1sc(S(=O)(=O)NCc2ccccc2)c(C(=O)OC)c1C	i	i	-5.18*	-15.1	i	i
COc1ccc(S(=O)(=O)N2CCCCCC2)cc1	i	i	-0.01	-11.6	i	i
O=C(NCc1ccc(OC(F)(F)F)cc1)C12CN(Cc3ccccc3)CC1C(c1cccc([N+](=O)[O-])c1)=NO2 (centres undefined)	i	i	0.25	-5.7	i	i
SMILES	KCNQ1 block	KCNK3 inh	Kir21 inh	hERG protect	KCNK9 block	KCNQ1 act
CCN(CC(=O)Nc1ccccc1OC)C(=O)c1cc(-c2ccccc2)nn1-c1ccccc1	7*	i	-0.35	-20.8	i	i
Cc1cc(CN(C)Cc2ccc(OCC(O)CN(C)Cc3ccccc3)cc2)on1 (centres undefined)	i	i	-3.23	-10.7	i	i
CCCCCn1c(=N)n(CC(O)COc2ccccc2OC)c2ccccc21 (centres undefined)	7*!	i	-4.27*!	-26.0	i	i
COc1cc([N+](=O)[O-])ccc1NC(=O)Nc1ccc2c(c1)OCCO2	i	i	0.87	4.6*	i	i
CCCCC(=O)Oc1ccccc1C1SCc2cc(C)c(C)cc2CS1	i	i	-0.14	-8.9	i	i
Cc1cc(C)c(C#N)c(N2CCN(Cc3ccc4c(c3)OCO4)CC2)n1	i	i	-2.24	-5.3	i	i
CN(CC(=O)Nc1ccccc1C(F)(F)F)C(=O)c1ccccc1Sc1ccccc1C#N	/	-9.17*	/	/	/	/
Cc1ccc(NC(=O)C(C)OC(=O)Cc2c[nH]c3ccccc23)cc1 (centres undefined)	i	i	-6.59*	-8.1	i	i
Cc1cc(NS(=O)(=O)c2ccccc2)c(C)c(Cl)c1O	i	i	-5.81*	-16.0	i	i
CC1=C/C(=N\Nc2ccccc2[N+](=O)[O-])CC(C)(C)C1	7*	i	0.07	-5.2	i	i
O=C(O)COCC(=O)Nc1ccc(OCCc2ccccc2)cc1	i	i	-0.9	-8.9	i	i
Oc1ccc(CN2CCCCC2)c2cccnc12	i	i	-1.35	1.7	i	i
S=c1nc(-c2ccccc2)[nH]c2ccc(Br)cc12	i	i	-0.61	58.9*	i	101*
Cc1cc(-c2cc(-c3ccc(Cl)cc3)nc(N)c2C#N)co1	i	i	-4.91*	-14.7	i	i
CCCc1nc2ccc(NC(=O)c3cccs3)cc2c(=O)n1Cc1ccc(Cl)cc1	i	i	0.78	-8.6	-6.79*	i
Cc1ccc(NC(=O)c2ccc3ccccc3n2)nc1	i	i	0.78	-14.0	i	i
COc1ccc(/C=C/C(=O)c2ccc(NC(=O)c3cccs3)cc2)cc1OC	i	i	-1.38	8.9*	i	i
Cc1ccc(CNC(=O)c2cn(C3CCCCC3)c(=O)c3c2c2ccccc2n3C)o1	i	-9.41*	0.44	-7.7	i	i
CC(=O)c1ccc(-c2nnc(CCC(=O)N(C)Cc3c(C)nc4ccccn34)o2)s1	i	i	-0.02	8.1*	i	i
O=C(Cn1nnc(-c2cccc(C(F)(F)F)c2)n1)N1CCCCCC1	i	i	-0.59	5.1*	i	i
CCCn1c(N)c(N(CCOC)C(=O)c2cccc(S(=O)(=O)N3CCCc4ccccc43)c2)c(=O)[nH]c1=O	i	i	-0.82	-14.9	i	i
CC(=O)NCCC(Cc1ccccc1)c1ccco1 (centres undefined)	i	i	-0.19	-0.9	i	i
CN1CCN(CCCNC(=O)c2ccc(/C=C3\Oc4ccccc4N(Cc4ccccc4F)C3=O)cc2)CC1	i	i	0.04	-19.7	i	i

Compound activity as filed in PubChem.
